Assay results reported in ChEMBL document CHEMBL4257546, “Discovery of new FXR agonists based on 6-ECDCA binding properties by virtual screening and molecular docking” (Medchemcomm, 2018).
Activity calls are given as the source filed them.

Columns and labels:
[1] = target: T1, Bile acid receptor (Homo sapiens) (UniProt Q96RI1); assay: Transactivation of full-length FXR (unknown origin) expressed in HEK293 cells at 100 uM after 18 hrs by dual-glo luciferase reporter gene assay relative to CDCA; format: cell-based
T1 sequence (whole entry): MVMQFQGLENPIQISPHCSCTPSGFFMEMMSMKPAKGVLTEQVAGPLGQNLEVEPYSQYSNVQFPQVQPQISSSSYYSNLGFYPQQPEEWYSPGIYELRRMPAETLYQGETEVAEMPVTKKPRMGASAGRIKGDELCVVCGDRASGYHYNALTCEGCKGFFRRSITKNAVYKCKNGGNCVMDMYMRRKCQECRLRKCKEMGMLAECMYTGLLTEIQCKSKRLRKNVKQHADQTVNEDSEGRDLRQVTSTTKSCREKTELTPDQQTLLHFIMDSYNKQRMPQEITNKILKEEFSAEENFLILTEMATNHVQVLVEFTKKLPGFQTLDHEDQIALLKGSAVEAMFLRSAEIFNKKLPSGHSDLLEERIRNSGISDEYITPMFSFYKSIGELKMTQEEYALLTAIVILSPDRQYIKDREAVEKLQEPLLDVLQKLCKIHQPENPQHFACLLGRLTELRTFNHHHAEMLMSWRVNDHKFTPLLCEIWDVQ
Method in brief: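 HEK293 cells co-transfected by calcium phosphate with full-length FXR expression plasmid, FXRE-driven firefly luciferase reporter and Renilla normalization vector. Compound added at 100 μM 6 h after transfection; dual luciferase read 18 h later. Firefly normalized to Renilla, expressed as fold activation over untreated cells, then as percent of maximal fold induction by CDCA. At least two separate experiments, triplicate assays.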

HEK293 [2] = assay: Effect on renilla luciferase expression in HEK293 cells at 100 uM after 18 hrs by dual-glo luciferase reporter gene assay; format: ADME, cell-based; settings: human, hek293, 18 h
Method in brief: (§1)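 HEK293 in DMEM with 10% FBS, 37 °C, 5% CO2; calcium phosphate co-transfection in serum-free medium with TK-FXRE-luc reporter (50 ng), Renilla vector (20 ng) and full-length FXR plasmid (30 ng) per well. Compounds added 6 h post-transfection, cells harvested 18 h later; Renilla luminescence (Dual-Glo) monitored as the cell-status control over 0.1–250 μM.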

Bile acid receptor = target: T2, Bile acid receptor (Homo sapiens, UniProt Q96RI1); assay: Transactivation of full-length FXR (unknown origin) expressed in HEK293 cells after 18 hrs by dual-glo luciferase reporter gene assay; format: cell-based
T2 sequence (Q96RI1 whole entry): T1 sequence (whole entry)

HEK293 [3] = assay: Cytotoxicity against HEK293 cells assessed as effect on renilla luciferase expression at 0.1 to 250 uM after 18 hrs by dual-glo luciferase reporter gene expression; format: cell-based; settings: human, hek293, 18 h; method in brief: as §1

COc1ccc(CN(C)C(=O)c2c[nH]c3ccccc23)cc1F
Activity [1]: inactive
Activity (HEK293 [2]): Non-Toxic

CNC(=O)C1CN(CC(=O)Nc2cc(C)c(Cl)cc2OC)c2ccccc2O1 (stereo unspecified)
Activity [1]: inactive
Activity (HEK293 [2]): Non-Toxic

CCOC(=O)CC(c1ccc(F)cc1)C1CCN(C(=O)c2ccc([N+](=O)[O-])o2)CC1 (stereo unspecified)
Activity [1]: inactive
Activity (HEK293 [2]): Non-Toxic

CC(NS(=O)(=O)c1ccccc1F)C(=O)Cc1nc2ccccc2[nH]1 (stereo unspecified)
Activity [1]: inactive
Activity (HEK293 [2]): Non-Toxic

CC(Sc1nnc(C2CCCC2)[nH]1)C(=O)Nc1sccc1C(N)=O (stereo unspecified)
Activity [1]: inactive
Activity (HEK293 [2]): Non-Toxic

Cc1cc(CNC(=O)c2ccccc2SC2CCS(=O)(=O)C2)ccc1F (stereo unspecified)
Activity [1]: inactive
Activity (HEK293 [2]): Non-Toxic

COC(=O)/C=C/c1ccc(OCC(=O)NC2c3ccccc3-c3ccccc32)c(OC)c1
Activity [1]: inactive
Activity (HEK293 [2]): Non-Toxic

COc1cc([N+](=O)[O-])ccc1NC(=O)CNc1ccccc1N1CCCC1=O
Efficacy [1]: 120%
EC50 (Bile acid receptor): 4.33 µM
Activity (HEK293 [2]): Non-Toxic
Activity (HEK293 [3]): Non-Toxic

O=C(CN1CC(C(=O)N2CCCCC2)Oc2ccccc21)NC(=O)NCc1ccco1 (stereo unspecified)
Activity [1]: inactive
Activity (HEK293 [2]): Non-Toxic

COc1ccc(Nc2ccc(NC(=O)c3ccccc3NS(=O)(=O)c3cc(C)ccc3C)cc2)cc1
Activity [1]: inactive
Activity (HEK293 [2]): Non-Toxic

Nc1nc(CSc2nnnn2Cc2ccccc2)nc(Nc2ccccc2)n1
Activity [1]: inactive
Activity (HEK293 [2]): Non-Toxic

O=C(CN(Cc1ccc2c(c1)OCO2)C1CCCC1)Nc1cccc2ccccc12
Activity [1]: inactive
Activity (HEK293 [2]): Non-Toxic

CCn1c(CNc2ccc(Cl)cc2)nnc1SCC(=O)NNC(=O)c1ccc(Cl)cc1
Activity [1]: inactive
Activity (HEK293 [2]): Non-Toxic

Cc1ccc([N+](=O)[O-])cc1NCC(=O)Nc1cc(C(F)(F)F)ccc1-n1cncn1
Activity [1]: inactive
Activity (HEK293 [2]): Non-Toxic

CS(=O)(=O)N1CCC(NC(=O)CC(NC(N)=O)c2ccccc2F)CC1 (stereo unspecified)
Activity [1]: inactive
Activity (HEK293 [2]): Non-Toxic

CC1(CSc2cccc(C(=O)NCc3cccs3)c2)NC(=O)NC1=O (stereo unspecified)
Activity [1]: inactive
Activity (HEK293 [2]): Non-Toxic

Cc1nn(-c2ccccc2)c(N)c1C(O)(CC(=O)C(F)(F)F)C(F)(F)F (stereo unspecified)
Activity [1]: inactive
Activity (HEK293 [2]): Non-Toxic

O=C(Nc1ccccc1)Nc1ccccc1NS(=O)(=O)c1ccccc1
Activity [1]: inactive
Activity (HEK293 [2]): Non-Toxic

Cc1cc(/N=N/Cc2ccccc2)nc(NS(=O)(=O)c2ccccc2Cl)n1
Activity [1]: inactive
Activity (HEK293 [2]): Non-Toxic

CN(Cc1ccc(N2CCCCC2)cc1)C(=O)c1n[nH]c(=O)c2ccccc12
Efficacy [1]: 60.3%
EC50 (Bile acid receptor): 14.4 µM
Activity (HEK293 [2]): Non-Toxic
Activity (HEK293 [3]): Non-Toxic

NC(=O)CSc1ccccc1NCC(=O)Nc1ccc(Cl)cc1Cl
Activity [1]: inactive
Activity (HEK293 [2]): Non-Toxic

NC(=O)CSc1ccccc1NC(=O)Nc1ccc(Cl)c(Cl)c1
Activity [1]: inactive
Activity (HEK293 [2]): Non-Toxic

O=C(COc1ccccc1Cl)NNC(=O)c1cccc(NS(=O)(=O)c2ccc3c(c2)OCCCO3)c1
Activity [1]: inactive
Activity (HEK293 [2]): Non-Toxic

O=C(Nc1ccc(N2CCOCC2)cc1)c1ccccc1SC1CCS(=O)(=O)C1 (stereo unspecified)
Activity [1]: inactive
Activity (HEK293 [2]): Non-Toxic

O=C(O)c1ccccc1-c1ccccc1C(=O)N1CCN(Cc2ccc3c(c2)OCO3)CC1
Efficacy [1]: 55.1%
EC50 (Bile acid receptor): 5.99 µM
Activity (HEK293 [2]): Non-Toxic
Activity (HEK293 [3]): Non-Toxic
